Screening results as filed in PubChem BioAssay.
OX1R antag-1: human HCRTR1 antagonism; inhibition, % at 5 µM; CHO/OX1R cells, Fluo-8 calcium fluorescence, orexin A; O43613; 330,000 compounds, 0.43% hits;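 active = inhibition above its plate's threshold, mean inhibition of all tested compounds on the plate plus 3 SD, cut at about 37% in these data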;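 note: 0% = orexin A challenge wells and 100% = SB-334867-A antagonist wells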
Target sequence (O43613 whole entry, looked up): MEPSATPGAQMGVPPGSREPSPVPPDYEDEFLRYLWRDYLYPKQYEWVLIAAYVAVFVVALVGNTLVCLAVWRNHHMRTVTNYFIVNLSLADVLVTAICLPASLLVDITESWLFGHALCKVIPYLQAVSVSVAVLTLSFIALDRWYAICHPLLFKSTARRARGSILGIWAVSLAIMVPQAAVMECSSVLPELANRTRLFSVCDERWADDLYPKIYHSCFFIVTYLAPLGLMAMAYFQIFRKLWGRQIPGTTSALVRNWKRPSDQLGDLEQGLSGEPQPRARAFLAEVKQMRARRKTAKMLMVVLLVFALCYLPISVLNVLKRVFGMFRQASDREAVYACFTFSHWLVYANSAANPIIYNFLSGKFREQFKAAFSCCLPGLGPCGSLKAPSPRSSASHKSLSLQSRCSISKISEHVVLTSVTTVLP
TAAR1 antag: antagonists of human TAAR1 | CHO RD-HGA16 TAAR1, Fluo-8 calcium fluorescence, antagonist | inhibition, % at 3 µM | 360,000 compounds, 1.5% hits | AID 624466;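 active = inhibition above a per-plate cutoff, the mean inhibition of test compounds on that plate plus 3 SD, cut at about 49% in these data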;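 note: 0% = DMSO plus EC80 beta-PEA response and 100% = DMSO alone without agonist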
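Assay system: CHO-derived RD-HGA16 cells stably expressing human TAAR1 plus Gα16. Timing: 140 s kinetic read after compound, 140 s after agonist. Technique: kinetic Fluo-8 calcium fluorescence measurement. Measure: % inhibition of agonist calcium response.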
GPR7 antagonist: human neuropeptides B/W receptor 1 antagonism; P48145; GPR7-expressing cells, fluorescence antagonist assay; inhibition, % at 4.4 µM; 290,000 compounds, 1.1% hits; AID 1861; in the data active = inhibition above about 16%, passing the limit was not always enough;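 note: cells stimulated with the agonist NPW; 0% = agonist with vehicle and 100% = vehicle without agonist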
Target sequence (P48145 whole entry, looked up): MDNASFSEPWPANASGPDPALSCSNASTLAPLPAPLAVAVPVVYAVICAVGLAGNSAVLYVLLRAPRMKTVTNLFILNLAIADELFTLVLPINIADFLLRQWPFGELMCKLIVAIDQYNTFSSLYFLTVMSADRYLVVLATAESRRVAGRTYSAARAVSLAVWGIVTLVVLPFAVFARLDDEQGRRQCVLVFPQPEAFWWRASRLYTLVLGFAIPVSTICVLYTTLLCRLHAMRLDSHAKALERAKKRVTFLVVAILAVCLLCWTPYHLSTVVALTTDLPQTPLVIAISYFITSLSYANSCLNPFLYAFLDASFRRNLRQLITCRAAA
CHO parental Ca: counter-screen: ATP calcium response change in parental CHO cells. parental CHO-K1, ATP-induced calcium, Fluo-8 fluorescence. inhibition, % at 5.6 µM. 330,000 compounds, 0.63% hits;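 active = inhibition above that plate's mean sample inhibition plus 3 SD, cut at about 26% in these data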;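 note: 0% = ATP-challenged DMSO wells and 100% = DMSO wells without ATP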
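Material – parental CHO cells · Reagent – ATP stimulus · Compound – single nominal dose of 5.6 µM per compound · Detection – Fluo-8 fluorescence · Read-out basis – percent inhibition of calcium signal · Controls – ATP-challenged DMSO wells low, unchallenged DMSO wells high · Repeats – no replicates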
TAAR1 agonist: human TAAR1 agonism | CHO RD-HGA16 TAAR1, Fluo-8 calcium fluorescence; vehicle wells 0%, saturating PEA agonist 100% | activation, % at 3 µM | 360,000 compounds, 0.99% hits;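 active = activation above the mean activation of all test compounds in the run plus 3 SD, cut at about 38% in these data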
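Assay system: CHO-derived RD-HGA16 cells with stable Gα16 and human TAAR1; timing: 17-24 h seeding, 75 min 37 °C dye, 30 min RT; read-out: % activation from peak over basal fluorescence ratio, DMSO-to-PEA scaled; measured by: kinetic Fluo-8 calcium fluorescence; benchmarks: low control DMSO, high control PEA (EC100); doses: 3 µM single concentration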
OX1R antag-2: blocks the human orexin 1 receptor. OX1R-expressing cells, FRET antagonist read-out. inhibition, % at 6.6 µM. O43613. 330,000 compounds, 1.8% hits. AID 485270; in the data active = inhibition mostly above about 38%, no sharp cut-off; inactive = mostly below about 40%;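 note: 0% = agonist challenge alone and 100% = reference antagonist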
GPR7 antag conf: confirmation of human GPR7 antagonists; shares compounds with GPR7 antagonist; GPR7-expressing cells, calcium fluorescence antagonist mode; 2,400 compounds, 52% hits; inhibition, % at 4.4 µM; in the data active = inhibition above about 24%;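 note: stimulated with the GPR7 agonist NPW; 0% = agonist plus vehicle and 100% = vehicle alone without agonist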
MCHR1 antag: counter-screen for GPR7 antagonists: antagonists of human MCHR1. shares compounds with GPR7 antagonist. inhibition, % at 4.4 µM. MCHR1-expressing cells, fluorescence antagonist assay. 2,400 compounds, 62% hits;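 note: 0% = vehicle with agonist and 100% = vehicle without agonist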
OX1R Ca confirm: OX1R (human) antagonism, confirmed. CHO/OX1R cells, orexin A calcium Fluo-8 fluorescence. shares compounds with OX1R antag-1. AID 492963. 1,100 compounds, 38% hits. inhibition, % at 5 µM; in the data active = inhibition above about 29%;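 note: 0% = agonist challenge alone and 100% = reference antagonist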
CHO Ca counter: counter-screen: parental CHO calcium response change, triplicate; shares compounds with OX1R antag-1; parental CHO-K1, ATP-induced calcium, Fluo-8 fluorescence; inhibition, % at 5.6 µM; 1,100 compounds, 9.3% hits;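 active = inhibition above a per-plate limit, the mean inhibition of that plate's test compounds plus 3 SD, cut at about 25% in these data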;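 note: 0% = ATP challenge with DMSO and 100% = DMSO without ATP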
TAAR1 nonsel count: nonselective antagonist in TAAR1 antagonist counter-screen | shares compounds with TAAR1 antag | counterscreen cell line, calcium fluorescence, antagonist mode | inhibition, % at 3 µM | 2,400 compounds, 77% hits | AID 651780;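 note: CHO-Ga16 host cells stimulated with ATP at an EC80 level; 0% = agonist EC80 plus vehicle and 100% = vehicle without agonist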
TAAR1 ant conf: human TAAR1 antagonism, confirmed; shares compounds with TAAR1 antag; AID 651785; inhibition, % at 3 µM; 2,400 compounds, 40% hits; TAAR1-expressing cells, fluorescence antagonist read-out; in the data active = inhibition above about 49%;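 note: CHO-Ga16 host cells challenged with agonist PEA near its EC80; 0% = agonist at EC80 plus vehicle and 100% = vehicle with no agonist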
Ga16 ag counter-1: nonselective Ga16 agonism, counter-screen. shares compounds with TAAR1 antag. Ga16-expressing cells, calcium fluorescence, agonist counterscreen. activation, % at 3 µM. 2,400 compounds, 18% hits. AID 651953; in the data active = activation above about 12%;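 note: 0% = vehicle wells and 100% = saturating stimulus response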
TAAR1 ag count: TAAR1 agonism, antagonist counter-screen; shares compounds with TAAR1 antag; hTAAR1 cell line, fluorescence activation, agonist mode; activation, % at 3 µM; 2,400 compounds, 2% hits; in the data active = activation above about 37%;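 note: CHO cells stably expressing TAAR1 with calcium dye readout; 0% = DMSO vehicle and 100% = full agonist response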
TAAR1 ag conf: confirmation of human TAAR1 agonists. shares compounds with TAAR1 agonist. CHO RD-HGA16 TAAR1, Fluo-8 calcium fluorescence; scaled: DMSO 0%, maximal phenethylamine 100%. activation, % at 3 µM. 2,400 compounds, 82% hits. AID 651783;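 active = activation above a cutoff set at the run's mean compound activation plus 3 SD, cut at about 39% in these data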
Ga16 ag counter-2: nonselective agonist in parental cells, TAAR1 agonist counter-screen. shares compounds with TAAR1 agonist. CHO-Ga16 parental, Fluo-8 calcium fluorescence; normalized to maximal ATP response, DMSO zero. activation, % at 3 µM. 2,400 compounds, 50% hits;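 active = activation above the run cutoff, the mean activation over all tested wells plus 3 SD, cut at about 12% in these data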;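 note: 0% = DMSO wells and 100% = maximal ATP response on the peak over basal ratio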
TAAR1 desensitize: counter-screen for human TAAR1 agonists: agonists that desensitize TAAR1; shares compounds with TAAR1 agonist; 2,400 compounds, 46% hits; CHO RD-HGA16 hTAAR1, Fluo-8 calcium, beta-PEA response inhibition; inhibition, % at 3 µM; AID 651951;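 active = inhibition above the run cutoff, the mean inhibition of all test compounds plus 3 SD, cut at about 49% in these data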;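 note: beta-PEA stimulus applied at its EC80; loss of beta-PEA calcium signal after compound pretreatment read as receptor desensitization; 0% = DMSO with beta-PEA at EC80 and 100% = DMSO alone without agonist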
Ga16 nonsel ant: nonselective Ga16 antagonism, counter-screen; AID 651952; 2,400 compounds, 39% hits; CHO-Ga16 ATP-induced calcium, Fluo-8 fluorescence; inhibition, % at 3 µM; shares compounds with TAAR1 agonist;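 active = inhibition above the plate's mean compound inhibition plus 3 SD, computed per plate, cut at about 22% in these data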;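 note: 0% = EC80 ATP with DMSO and 100% = DMSO wells without ATP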
The depositor's hits bear a star; / = not tested or not shown. Only some compounds are listed: those with a hit (about 4.5% of all), similar ones and a draw of the others. Cut-off read from the data, not from the text of the source, unless noted: active = inhibition above about 22%; inactive = the rest.

SMILES | OX1R antag-1 | TAAR1 antag | GPR7 antagonist | CHO parental Ca | TAAR1 agonist | OX1R antag-2 | OX1R Ca confirm | CHO Ca counter | others
COc1ccc(-c2cc(-c3ccccc3)[n+](C)c(-c3ccccc3)c2)cc1 | -18.3 | 12.5 | 32.7* | -17.2 | 6.5 | 21.2 | / | / | GPR7 antag conf=41.6*;MCHR1 antag=38.1*
CC(C)(C)c1cc(OC(=O)Cc2ccccc2)ccc1O | 7.0 | -22.8 | -8.1 | 4.7 | 2.2 | 11.8 | / | /
O=P(O)(Oc1ccccc1)OC(c1ccccc1)C(F)(F)F (configuration not stated) | -13.4 | -0.2 | -10.9 | -18.4 | 10.0 | 6.1 | / | /
CN(C)C1C(=O)C(C(N)=O)=C(O)C2(O)C(=O)C3=C(O)c4c(O)cccc4C(C)(O)C3C(O)C12 (configuration not stated) | -5.8 | -9.2 | -14.2 | -0.6 | 4.3 | 21.4 | / | /
Oc1ccc(C2NCc3ccccc3-n3cccc32)cc1Cl (configuration not stated) | -0.1 | -11.0 | 2.9 | 2.8 | 17.7 | 22.8 | 0.2 | -9.6
COC(=O)C1=C(c2ccc(F)cc2OCc2ccccc2)C[C@@H]2CC[C@H]1N2C(=O)NCc1ccc(C)cc1 | 56.2* | 59.7* | / | -2.9 | 7.0 | 21.7 | -2.8 | -14.9
CCCCCCCCn1sccc1=O | 37.0* | 2.2 | / | 7.9 | 20.4 | 10.2 | 36.1* | 21.3
COC(=O)C1=C(c2cccc(OCc3ccccc3)c2)C[C@@H]2CC[C@H]1N2C(=O)NCc1ccccc1OC | 51.7* | 18.6 | / | -7.2 | 1.1 | 10.1 | -6.6 | -5.5
CC(=O)Nc1ccccc1C(=O)OCC(=O)c1ccc2ccccc2c1 | 44.1* | 35.7 | 15.8 | 17.2 | 9.1 | 27.2 | 32.4* | 7.1
CCN(CC)N=O | -3.1 | 3.1 | / | -0.7 | 0.9 | 6.7 | / | /
CC12C(C(=O)O)C1(c1ccccc1)C2C(=O)O (configuration not stated) | / | -22.0 | / | / | 2.2 | / | / | /
Cn1cc(/C=C2\C(=O)NC(=O)N(c3ccccc3)C2=O)c2ccccc21 | 54.4* | 6.4 | -6.9 | -0.3 | 14.6 | 8.9 | -5.3 | -5.5
C=CCn1c(=O)c(C=Nc2cccnc2Cl)c(O)n(CCCC)c1=O | -5.8 | -4.1 | -15.9 | -10.6 | 4.7 | 31.6 | / | /
CC(C)n1cc(C(=O)N(CC(=O)NC(C)(C)C)Cc2ccccc2)cn1 | -11.4 | -7.2 | 2.9 | -20.5 | 5.6 | 23.0 | / | /
CCC(COC(=O)NC)NC(=O)Oc1cccc(C)c1 (configuration not stated) | 4.0 | 14.6 | -0.7 | 3.6 | 9.4 | 6.1 | / | /
O=P(NC(c1ccccc1)c1ccccc1)(Oc1ccccc1)Oc1ccccc1 | -19.2 | 63.9* | 26.1* | -13.7 | 4.8 | 17.0 | / | / | GPR7 antag conf=31.5*;MCHR1 antag=47.1*;TAAR1 nonsel count=31.7*;TAAR1 ant conf=64.5*;Ga16 ag counter-1=6.7;TAAR1 ag count=4.5
FC(F)(F)c1cccc(C2NCc3ccccc3-n3cccc32)c1 (configuration not stated) | -29.5 | 26.2 | 5.4 | -31.8 | -0.3 | 3.6 | / | /
CC(C)(C)n1c(O)c(C=Nc2ccc3c(c2)CCC3)c(=O)[nH]c1=O | -20.0 | 14.8 | -8.7 | -4.7 | 7.2 | 26.8 | / | /
Cn1c(O)c(C=Nc2ccc(F)cc2)c(=O)[nH]c1=O | 2.9 | -3.5 | -10.7 | -2.9 | 0.3 | 6.3 | / | /
CC1(C)CSC(=NCc2ccccc2)N1 | 29.4 | 88.2* | 86.7* | 19.9 | 132.3* | 7.7 | 62.8* | 35.3* | GPR7 antag conf=95.6*;MCHR1 antag=102.3*;TAAR1 ag conf=111.3*;Ga16 ag counter-2=81.0*;TAAR1 desensitize=95.0*;Ga16 nonsel ant=67.7*
O=C(O)C(Cc1cnc[nH]1)NS(=O)(=O)c1ccc(Cl)cc1 (configuration not stated) | 34.9 | -7.4 | -5.6 | 0.3 | 11.5 | -1.5 | 2.3 | 3.0
Nc1ccccc1-[n+]1c(-c2ccccc2)cc(-c2ccccc2)cc1-c1ccccc1 | -4.5 | -8.0 | 83.7* | -9.1 | 0.1 | 14.0 | / | / | GPR7 antag conf=76.1*;MCHR1 antag=65.7*
CS(=O)(=O)c1ccc(C2=C(CNC(=O)c3cccnc3)[C@H]3CC[C@@H](C2)N3Cc2ccccc2)cc1 | / | -3.1 | / | / | -0.1 | / | / | /
ClCCNc1nc2ccc(Cl)cc2[nH]1 | -4.0 | -0.3 | -16.4 | 2.5 | 11.4 | 27.3 | / | /
c1ccc2c(c1)Sc1ccccc1N2CC1CN2CCC1CC2 (configuration not stated) | -10.1 | -8.2 | 29.9* | -3.0 | 1.1 | 13.6 | / | / | GPR7 antag conf=46.6*;MCHR1 antag=40.9*
